Screening data: PubChem, several laboratories
An excerpt weighted towards active compounds, which were near 12% of everything screened.
L major viab: Leishmania major promastigote growth inhibition; Leishmania major promastigotes, resazurin fluorescence viability; inhibition, % at 10 µM; 200,000 compounds, 9% hits; AID 1063;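 note: promastigotes grown with compound for 44 hours at 28 °C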
Arbovirus anti: blocks arbovirus infection; 200,000 compounds, 0.37% hits; arbovirus infection cell-based antiviral screen; inhibition, % at 10 µM; in the data active = inhibition above about 30%
Rad51 HR inh: blocks human Rad51 in homologous recombination | inhibition, % at 10 µM | 200,000 compounds, 0.085% hits | AID 1385 | hRad51 DNA strand exchange, fluorescence dequenching;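 active = inhibition above 40% at the single screening dose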;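 note: 0% = DMSO control wells and 100% = blanks with heterologous ssDNA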
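material = hRad51 filaments on single-stranded DNA | timing = filaments 15 min 37 °C, then compound 30 min | signal = FRET fluorescence dequenching, excitation 485 nm, emission 520 nm | benchmarks = control wells and blank wells on each plate | evaluation = percent inhibition relative to plate controls and blanks | compound = 10 µM final, single point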
Wee1 degr inh: blocks degradation of human Wee1 kinase | HeLa Luc-Wee1K328M stability, luciferase luminescence; 100% = proteasome inhibitor MG132 effect | P30291 | AID 1321 | 220,000 compounds, 1.2% hits | reporter increase, % at 5 µM;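 active = activation above the mean of all tested compounds plus 3 SD, set per screening run, cut at about 8.8% in these data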;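 note: cells exposed to compound for 20 h before luminescence read; 0% = DMSO alone and 100% = MG132 at 30 µM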
Target sequence (P30291 whole entry K328M): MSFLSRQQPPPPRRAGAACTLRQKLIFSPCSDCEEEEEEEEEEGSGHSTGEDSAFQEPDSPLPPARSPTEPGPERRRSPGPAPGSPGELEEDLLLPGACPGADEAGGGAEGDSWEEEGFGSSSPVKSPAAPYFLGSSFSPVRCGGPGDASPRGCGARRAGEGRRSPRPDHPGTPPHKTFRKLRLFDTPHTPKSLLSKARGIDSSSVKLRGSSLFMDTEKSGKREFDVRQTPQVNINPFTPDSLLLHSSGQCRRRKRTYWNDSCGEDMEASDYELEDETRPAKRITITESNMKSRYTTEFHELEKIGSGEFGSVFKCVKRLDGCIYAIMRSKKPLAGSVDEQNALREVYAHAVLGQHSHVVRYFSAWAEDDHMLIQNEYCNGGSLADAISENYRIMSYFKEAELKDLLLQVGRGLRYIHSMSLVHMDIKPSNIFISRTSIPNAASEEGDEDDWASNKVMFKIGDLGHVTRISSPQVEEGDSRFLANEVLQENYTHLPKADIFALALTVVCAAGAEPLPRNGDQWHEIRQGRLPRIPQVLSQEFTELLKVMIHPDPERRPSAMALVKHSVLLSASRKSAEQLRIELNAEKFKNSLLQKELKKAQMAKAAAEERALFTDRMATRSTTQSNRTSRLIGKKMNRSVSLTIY
PKD1 inh: blocks activity of human protein kinase D1. Q15139. PKD1 kinase fluorescence polarization assay. inhibition, % (test concentration not listed). 200,000 compounds, 0.056% hits. AID 797
CHOP inh: inhibitors of CHOP induction in ER stress response | 220,000 compounds, 3.8% hits | inhibition, % at 10 µM | CHO-K1 CHOP-promoter luciferase, tunicamycin-induced, 15-18 h;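 active = compounds that reduced the stress-induced luciferase reporter signal by more than about 70% of percent inhibition, limit read from the data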;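 note: 0% = tunicamycin plus vehicle and 100% = wells without tunicamycin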
CHOP inh conf: confirmation of CHOP induction inhibitors; shares compounds with CHOP inh; CHO-CHOP promoter luciferase reporter, tunicamycin-induced, luminescence; inhibition, % at 10 µM; 2,100 compounds, 45% hits; AID 504437;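 active = mean of three repeat readings of reporter signal inhibition above a set limit, cut at about 70% in these data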;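 note: 0% = tunicamycin plus vehicle and 100% = wells lacking tunicamycin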
Starred values were filed as active, the others as inactive; . = not tested or not shown. Cut-off read from the data, not from the text of the source, unless noted: active = inhibition above about 50%; inactive = the rest.

SMILES | L major viab | Arbovirus anti | Rad51 HR inh | Wee1 degr inh | PKD1 inh | CHOP inh | CHOP inh conf
NC(=O)CC(NC(=O)Cc1cccc2ccccc12)c1ccc(NCCOc2ccccc2)c([N+](=O)[O-])c1 (stereo unspecified) | . | . | 4 | . | . | 101* | 112*
Cc1ccccc1N1C(=O)c2sc3nc4c(c(=O)n3c2C1=O)CCC4 | -3 | 6 | -3 | 1 | 3 | 106* | -14
COc1ccc2c(c1)c1ccc3c(c1n2C)C(=O)C=CC3=O | . | . | 27 | 8 | . | 104* | 41
CCCc1nc(SCC(=O)NCc2ccco2)c2c(=O)n(C)c(=O)n(C)c2n1 | -5 | -20 | -1 | 0 | -3 | 37 | .
O=C(NC1CCCCC1)C(c1cc2c(cc1[N+](=O)[O-])OCO2)N1CCCCC1 (stereo unspecified) | 49 | -1 | . | 2 | -6 | 33 | .
Cc1ccc(NC(=O)c2ccc(C#CC3(O)CCCCC3)cc2)cc1C | -1 | 1 | -3 | 0 | -12 | 101* | 106*
CCC(C)(NC(=O)c1ccc2c(c1)OCO2)C(=O)NC1CCCCC1 (stereo unspecified) | -6 | 5 | -6 | -2 | 0 | 8 | .
c1ccc(Oc2c3ccccc3nc3ccccc23)cc1 | . | . | 20 | 0 | . | -29 | .
Nc1c(S(=O)(=O)c2cccc(Cl)c2)c2nc3ccccc3nc2n1/N=C/c1ccc(O)c(O)c1 | 100* | -33 | 0 | -1 | 4 | 107* | 103*
Cc1ccc(-c2csc(NC(=O)CSc3nnc4c(n3)[nH]c3ccccc34)n2)cc1 | 3 | -16 | 14 | -1 | -14 | 101* | 50
COc1ccc(CCN2C(=O)CC(NNc3ccc([N+](=O)[O-])cc3)C2=O)cc1OC (stereo unspecified) | -7 | -14 | -10 | -3 | -5 | -12 | .
O=C(NNc1ccc(C2CCCCC2)cc1)C(O)(c1ccccc1)c1cccs1 (stereo unspecified) | 99* | -32 | -5 | -1 | 9 | 106* | -3
CCc1cc(-c2n[nH]c(C)c2Oc2ccc(C(C)C)cc2)c(O)cc1O | 47 | -43 | -3 | 0 | -1 | 113* | 114*
C=CCn1c(O)c(C2=c3ccccc3=NC2=O)sc1=Nc1ccc(O)cc1 | . | -34 | -3 | . | . | 104* | 38
NC(=O)NOCc1ccccc1F | 0 | 5 | . | 5 | -4 | 16 | .
O=C(NCCN1CCCC1=O)Nc1ccccc1 | -8 | 6 | -5 | 0 | -2 | -5 | .
COc1ccc(-c2[nH]c(-c3ccc(Cl)cc3)nc2SCC(=O)Nc2nccs2)cc1 | 18 | -20 | 4 | -2 | -3 | 98* | 33
Cc1ccccc1OCCCC(=O)NCc1ccco1 | -1 | -5 | -8 | 1 | -5 | 28 | .
CC1CCC2(CC1)C(Nc1cccc(Cl)c1)=NC(=S)N2CC#N (stereo unspecified) | 8 | -6 | -3 | 4 | 3 | 46 | .
CC(C)(C)NC(=O)C(c1ccc(F)cc1)N(Cc1ccco1)C(=O)c1csnn1 (stereo unspecified) | 3 | 1 | 1 | -3 | 1 | -2 | .
Cc1ccc(OCC(O)CN2CCN(c3ccccc3)CC2)cc1 (stereo unspecified) | 22 | 7 | 3 | 1 | -4 | 18 | .
CC(Nc1ccccc1N1CCCCC1)C(=O)N1CCc2ccccc21 (stereo unspecified) | 16 | 12 | -1 | 0 | -9 | -3 | .
CC(O)CNC(=O)Cc1cc(=O)[nH]c(=O)[nH]1 (stereo unspecified) | . | . | -20 | 0 | . | 11 | .
Cc1ccc(Cn2c(=O)c3c(nc4n3CCCN4Cc3ccccc3)n(C)c2=O)cc1 | 11 | 10 | 15 | 1 | -10 | 105* | -11
Brc1cc2c(cc1/C=N/Nc1nc3ccccc3s1)OCO2 | -2 | -8 | -6 | -2 | 4 | 69 | .
SMILES | L major viab | Arbovirus anti | Rad51 HR inh | Wee1 degr inh | PKD1 inh | CHOP inh | CHOP inh conf
COc1ccc(Cl)cc1NC(=S)N(Cc1cccnc1)Cc1ccco1 | 13 | 7 | -5 | -5 | 1 | 29 | .
Cc1cc(OC(=O)c2c(F)cc(F)cc2F)nc(C)n1 | 2 | 9 | -7 | -3 | -6 | 3 | .
CSc1nc(-c2ccc(C)cc2)nc(C(Cl)Cl)n1 | -3 | -24 | . | 4 | 3 | 65 | .
OC(CSc1c(Cl)cccc1Cl)CN1CCN(c2ccccc2F)CC1 (stereo unspecified) | 17 | 4 | 4 | -4 | -5 | 97* | 14
CC1=CC(=O)C=C(C)C1=NOS(=O)(=O)c1ccccc1 | 100* | -31 | -9 | 1 | -2 | . | 74*
O=C(NCc1ccc2c(c1)OCO2)c1ccc(S(=O)(=O)N2CCOCC2)cc1 | -7 | 4 | 3 | -2 | -9 | 4 | .
CC(c1ccccc1)C1CC(=O)N(c2cc(Cl)ccn2)C1=O (stereo unspecified) | . | . | 20 | 9 | . | 1 | .
O=C(CCl)c1ccc2c(c1)CCN2C(=O)C1CCCCC1 | 100* | 8 | 2 | 0 | -7 | 109* | 19
Cc1ccc(Oc2c(C(N)=O)cc([N+](=O)[O-])cc2[N+](=O)[O-])cc1 | 17 | -32 | 8 | -1 | -9 | 108* | -16
C=CC[C@@H]1C=C(C)C[C@H](C)C[C@H](OC)[C@H]2O[C@@](O)(C(=O)C(=O)N3CCCC[C@H]3C(=O)O[C@H](/C(C)=C/[C@@H]3CC[C@@H](O)[C@H](OC)C3)[C@H](C)[C@@H](O)CC1=O)[C@H](C)C[C@@H]2OC | . | . | -3 | . | . | . | .
N=C1SC(c2ccccc2)C(=O)N1c1ncc(Cc2ccccc2Cl)s1 (stereo unspecified) | -5 | -30 | 12 | -3 | -6 | -4 | .
NC(=O)c1ccc(C(F)(F)F)n(Cc2ccc(Cl)cc2)c1=O | -6 | -4 | 0 | -2 | -8 | 97* | 82*
COc1cc(-c2nc3cnccn3c2Nc2ccc(C(C)C)cc2)ccc1O | 7 | 3 | -5 | -4 | -7 | 110* | 28
COC(=O)C[C@H]1c2cc(C(F)(F)F)ccc2S(=O)(=O)N1C(C)(C)C | . | . | 4 | . | . | . | .
Cc1oc2c(C)c(O)ccc2c(=O)c1-c1cnn(-c2ccccc2)c1 | 9 | 14 | -8 | -3 | 12 | 104* | -16
CC(C)NC(=O)NC(=O)COC(=O)Cc1c(F)cccc1Cl | -7 | 17 | 19 | 0 | -5 | 15 | .
CC(C)CCSc1nc2c(c(=O)[nH]c(=O)n2C)n1CCCc1ccccc1 | 13 | -1 | -6 | 1 | -3 | 105* | 106*
CN(C)c1ccc(C(CNS(=O)(=O)c2ccc(F)cc2)c2c[nH]c3ccccc23)cc1 (stereo unspecified) | 79* | -15 | 4 | 1 | -15 | 107* | 19
Cc1cc2cc(CN(Cc3ccco3)C(=O)C3CCCCC3)c(=O)[nH]c2cc1C | 14 | -2 | 8 | 1 | 2 | 105* | 37
Cc1cccc(Oc2ccccc2NC(=O)c2cnccn2)c1 | 3 | 0 | . | 4 | -3 | 99* | -16
N#CC(C(=O)OC1CCCCC1)c1nc2ccccc2nc1N1CCOCC1 (stereo unspecified) | 29 | -7 | -7 | -2 | -7 | 4 | .
